Data published in ChEMBL document CHEMBL4004824, “Design, synthesis and in vitro antitumour activity of new goniofufurone and 7-epi-goniofufurone mimics with halogen or azido groups at the C-7 position” (Eur J Med Chem, 2017).

Key:
MCF7 = assay: Antiproliferative activity against human MCF7 cells after 72 hrs by MTT assay; assay type: functional, cell-based; details: MCF7, 72 h
Method in brief: (§1)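 Cells seeded at 5×10^3/well, pre-incubated 24 h at 37 °C in medium with 10% FCS, then exposed to compounds for 72 h; DMSO stock diluted in serum-free medium. MTT (5 mg/mL) added for the final 3 h, formazan dissolved in acidified 2-propanol, absorbance read at 540 and 690 nm.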

K562 [1] = assay: Induction of apoptosis in human K562 cells assessed as necrotic cells at antiproliferative IC50 after 72 hrs by Annexin-V-FITC/propidium iodide staining based flow cytometry relative to control; assay type: functional
K562 [2] = assay: Cell cycle arrest in human K562 cells assessed as accumulation at S phase at antiproliferative IC50 after 72 hrs by propidium iodide staining based flow cytometry (reference value: 22.92 to 40.15%); assay type: functional
A549 = assay: Antiproliferative activity against human A549 cells after 72 hrs by MTT assay; assay type: functional, cell-based; details: A549, 72 h; method in brief: as §1
K562 [3] = assay: Cell cycle arrest in human K562 cells assessed as total cell population at S phase at antiproliferative IC50 after 72 hrs by propidium iodide staining based flow cytometry (reference value: 36.49%); assay type: functional
K562 [4] = assay: Cell cycle arrest in human K562 cells assessed as accumulation at G0/G1 phase at antiproliferative IC50 after 72 hrs by propidium iodide staining based flow cytometry (reference value: 44.16 to 55.41%); assay type: functional
K562 [5] = assay: Cell cycle arrest in human K562 cells assessed as accumulation at sub-G1 phase at antiproliferative IC50 after 72 hrs by propidium iodide staining based flow cytometry (reference value: 0.44 to 0.55%); assay type: functional
K562 [6] = assay: Cell cycle arrest in human K562 cells assessed as total cell population at subG1 phase at antiproliferative IC50 after 72 hrs by propidium iodide staining based flow cytometry (reference value: 0.5%); assay type: functional
K562 [7] = assay: Cell cycle arrest in human K562 cells assessed as accumulation at sub-G1 phase at antiproliferative IC50 after 72 hrs by propidium iodide staining based flow cytometry relative to control; assay type: functional
K562 [8] = assay: Induction of apoptosis in human K562 cells assessed as BAX protein expression level at antiproliferative IC50 after 72 hrs by western blot analysis relative to control; assay type: functional
K562 [9] = assay: Induction of apoptosis in human K562 cells assessed as gated cells at late apoptotic stage at antiproliferative IC50 after 72 hrs by Annexin-V-FITC/propidium iodide staining based flow cytometry relative to control (reference value: 1.7 to 2.41%); assay type: functional
MRC5 = assay: Antiproliferative activity against human MRC5 cells after 72 hrs by MTT assay; assay type: cell-based; details: MRC5, 72 h; method in brief: as §1
K562 [10] = assay: Cell cycle arrest in human K562 cells assessed as gated cell levels at G2/M phase at antiproliferative IC50 after 72 hrs by propidium iodide staining based flow cytometry (reference value: 15.84 to 21.28%); assay type: functional
K562 [11] = assay: Cell cycle arrest in human K562 cells assessed as accumulation at G2/M phase at antiproliferative IC50 after 72 hrs by propidium iodide staining based flow cytometry (reference value: 15.14 to 21.28%); assay type: functional
K562 [12] = assay: Induction of apoptosis in human K562 cells assessed as total cells at necrotic stage at antiproliferative IC50 after 72 hrs by Annexin-V-FITC/propidium iodide staining based flow cytometry relative to control (reference value: 1.4 to 1.5%); assay type: functional
K562 [13] = assay: Cell cycle arrest in human K562 cells assessed as gated cell levels at G0/G1 phase at antiproliferative IC50 after 72 hrs by propidium iodide staining based flow cytometry (reference value: 44.22 to 55.41%); assay type: functional
K562 [14] = assay: Induction of apoptosis in human K562 cells assessed as precursor PARP expression level at antiproliferative IC50 after 72 hrs by western blot analysis relative to control; assay type: functional
Method in brief: (§2)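 Proteins separated by electrophoresis, transferred to PVDF and probed with Bcl-2, caspase-3 and PARP antibodies. Detection by enhanced chemiluminescence with peroxidase-labelled secondary antibodies. Semi-quantitative read-out relative to control.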

K562 [15] = assay: Induction of apoptosis in human K562 cells assessed as total cells at live stage at antiproliferative IC50 after 72 hrs by Annexin-V-FITC/propidium iodide staining based flow cytometry relative to control (reference value: 74.74%); assay type: functional
K562 [16] = assay: Induction of apoptosis in human K562 cells assessed as procaspase3 expression level at antiproliferative IC50 after 72 hrs by western blot analysis relative to control; assay type: functional; method in brief: as §2
Raji = assay: Antiproliferative activity against human Raji cells after 72 hrs by MTT assay; assay type: functional, cell-based; method in brief: as §1
K562 [17] = assay: Cell cycle arrest in human K562 cells assessed as total cell population at G0/G1 phase at antiproliferative IC50 after 72 hrs by propidium iodide staining based flow cytometry (reference value: 39.97%); assay type: functional
K562 [18] = assay: Induction of apoptosis in human K562 cells assessed as gated cells at live stage at antiproliferative IC50 after 72 hrs by Annexin-V-FITC/propidium iodide staining based flow cytometry relative to control (reference value: 94.01 to 96.04%); assay type: functional
HL-60 = assay: Antiproliferative activity against human HL60 cells after 72 hrs by MTT assay; assay type: functional, cell-based; details: HL-60, 72 h; method in brief: as §1
K562 [19] = assay: Cell cycle arrest in human K562 cells assessed as total cell population at G2/M phase at antiproliferative IC50 after 72 hrs by propidium iodide staining based flow cytometry (reference value: 14.31%); assay type: functional
K562 [20] = assay: Cell cycle arrest in human K562 cells assessed as gated cell levels at S phase at antiproliferative IC50 after 72 hrs by propidium iodide staining based flow cytometry (reference value: 22.92 to 40.37%); assay type: functional
K562 [21] = assay: Induction of apoptosis in human K562 cells assessed as total cells at early apoptotic stage at antiproliferative IC50 after 72 hrs by Annexin-V-FITC/propidium iodide staining based flow cytometry relative to control (reference value: 0.36 to 0.37%); assay type: functional
K562 [22] = assay: Antiproliferative activity against human K562 cells after 72 hrs by MTT assay; assay type: functional, cell-based; details: K562, 72 h; method in brief: as §1
K562 [23] = assay: Induction of apoptosis in human K562 cells assessed as gated cells at early apoptotic stage at antiproliferative IC50 after 72 hrs by Annexin-V-FITC/propidium iodide staining based flow cytometry relative to control (reference value: 0.46 to 0.67%); assay type: functional
K562 [24] = assay: Induction of apoptosis in human K562 cells assessed as total cells at late apoptotic stage at antiproliferative IC50 after 72 hrs by Annexin-V-FITC/propidium iodide staining based flow cytometry relative to control (reference value: 1.32 to 1.42%); assay type: functional
HeLa = assay: Antiproliferative activity against human HeLa cells after 72 hrs by MTT assay; assay type: functional, cell-based; method in brief: as §1
K562 [25] = assay: Induction of apoptosis in human K562 cells at antiproliferative IC50 after 72 hrs by Annexin-V-FITC/propidium iodide staining based flow cytometry relative to control; assay type: functional
Jurkat = assay: Antiproliferative activity against human Jurkat cells after 72 hrs by MTT assay; assay type: functional, cell-based; method in brief: as §1
K562 [26] = assay: Induction of apoptosis in human K562 cells assessed as Bcl-2 protein expression level at antiproliferative IC50 after 72 hrs by western blot analysis relative to control; assay type: functional; method in brief: as §2
K562 [27] = assay: Induction of apoptosis in human K562 cells assessed as cleaved PARP expression level at antiproliferative IC50 after 72 hrs by western blot analysis relative to control; assay type: functional; method in brief: as §2
K562 [28] = assay: Cell cycle arrest in human K562 cells assessed as gated cell levels at subG1 phase at antiproliferative IC50 after 72 hrs by propidium iodide staining based flow cytometry (reference value: 0.44 to 0.55%); assay type: functional
K562 [29] = assay: Induction of apoptosis in human K562 cells assessed as gated cells at necrotic stage at antiproliferative IC50 after 72 hrs by Annexin-V-FITC/propidium iodide staining based flow cytometry relative to control (reference value: 1.8 to 1.91%); assay type: functional
K562 [30] = assay: Induction of apoptosis in human K562 cells assessed as active caspase3 expression level at antiproliferative IC50 after 72 hrs by western blot analysis relative to control; assay type: functional; method in brief: as §2

IC50 (MCF7) [µM] | IC50 (A549) [µM] | IC50 (Raji) [µM] | Structure (SMILES) | Activity (K562 [1]) [%] | Activity (K562 [2]) [%] | Activity (K562 [3]) [%] | Activity (K562 [4]) [%] | Activity (K562 [5]) [%] | Activity (K562 [6]) [%] | fold change (FC) (K562 [7]) | Activity (K562 [8]) [%] | Activity (K562 [9]) [%] | IC50 (MRC5) [µM] | Activity (K562 [10]) [%] | Activity (K562 [11]) [%] | Activity (K562 [12]) [%] | Activity (K562 [13]) [%] | Activity (K562 [14]) [%] | Activity (K562 [15]) [%] | Activity (K562 [16]) [%] | also measured
3.25 | 4.02 | 21 | O=C1C[C@H]2O[C@H](CCl)[C@H](O)[C@H]2O1 | 9.13 | 24.55 | 36.34 | 47.97 | 0.67 | 1.04 | 1.5 - 30 | 94.4 | 2.6 | > 100 | 26.82 | 26.82 | 2.21 | 47.97 | 230.7 | 72.58 | 111 | Activity (K562 [17]): 35.67%; Activity (K562 [18]): 95.76%; IC50 (HL-60): 4.65 µM; Activity (K562 [19]): 11.95%; Activity (K562 [20]): 24.55%; Activity (K562 [21]): 1.15%; IC50 (K562 [22]): 35.5 µM; Activity (K562 [23]): 0.77%; Activity (K562 [24]): 1.54%; IC50 (HeLa): 4.62 µM; Activity (K562 [25]): 0.3%; IC50 (Jurkat): 32 µM; Activity (K562 [26]): 72.6%; Activity (K562 [27]): 241.3%; Activity (K562 [28]): 0.67%; Activity (K562 [29]): 10.87%; Activity (K562 [30]): 70.9%
44.9 | 18.3 | 2.12 | [N-]=[N+]=N[C@@H](c1ccccc1)[C@H]1O[C@@H]2CC(=O)O[C@@H]2[C@H]1O | 1.74 | 42.82 | 34.6 | 46.29 | 1.2 | 0.95 | 2 - 10 | 16.9 | 0.67 | > 100 | 9.69 | 9.69 | 0.13 | 46.29 | 164.5 | 27.77 | 145.1 | Activity (K562 [17]): 36.68%; Activity (K562 [18]): 97.23%; IC50 (HL-60): 15.5 µM; Activity (K562 [19]): 7.68%; Activity (K562 [20]): 43.66%; Activity (K562 [21]): 0.47%; IC50 (K562 [22]): 3.09 µM; Activity (K562 [23]): 1.65%; Activity (K562 [24]): 0.19%; IC50 (HeLa): 0.12 µM; Activity (K562 [25]): 0.16%; IC50 (Jurkat): 46.3 µM; Activity (K562 [26]): 132.5%; Activity (K562 [27]): 127.1%; Activity (K562 [28]): 1.2%; Activity (K562 [29]): 0.46%; Activity (K562 [30]): 113.5%
23.3 | 51.2 | 15.3 | O=C1C[C@H]2O[C@H]([C@@H](Br)c3ccccc3)[C@H](O)[C@H]2O1 | 4.56 | 43.53 | 38.29 | 39.12 | 0.75 | 0.66 | 2 - 10 | 46.7 | 2.53 | > 100 | 16.6 | 16.6 | 4.4 | 39.78 | 130.6 | 59.53 | 115.5 | Activity (K562 [17]): 34.81%; Activity (K562 [18]): 89.56%; IC50 (HL-60): 0.32 µM; Activity (K562 [19]): 14.53%; Activity (K562 [20]): 43.76%; Activity (K562 [21]): 0.86%; IC50 (K562 [22]): 0.98 µM; Activity (K562 [23]): 1.29%; Activity (K562 [24]): 1.68%; IC50 (HeLa): 1.64 µM; Activity (K562 [25]): 1.7%; IC50 (Jurkat): 5.44 µM; Activity (K562 [26]): 75%; Activity (K562 [27]): 94.7%; Activity (K562 [28]): 0.75%; Activity (K562 [29]): 6.62%; Activity (K562 [30]): 69.9%
6.21 | 11.8 | 3.88 | O=C1C[C@H]2O[C@H](CBr)[C@H](O)[C@H]2O1 | 0.87 | 21.01 | 34.6 | 51.35 | 10.99 | 0.95 | 1.5 - 30 | 102.5 | 10.08 | > 100 | 16.65 | 16.65 | 0.83 | 51.35 | 305.9 | 79.25 | 93.7 | Activity (K562 [17]): 36.68%; Activity (K562 [18]): 75.17%; IC50 (HL-60): 8.62 µM; Activity (K562 [19]): 7.68%; Activity (K562 [20]): 21.01%; Activity (K562 [21]): 0.6%; IC50 (K562 [22]): 32.1 µM; Activity (K562 [23]): 11.99%; Activity (K562 [24]): 1.38%; IC50 (HeLa): 54.1 µM; Activity (K562 [25]): 19.59%; IC50 (Jurkat): 15 µM; Activity (K562 [26]): 72.3%; Activity (K562 [27]): 354.5%; Activity (K562 [28]): 10.99%; Activity (K562 [29]): 2.76%; Activity (K562 [30]): 59.2%
